Screening results: PubChem BioAssay, Johns Hopkins Ion Channel Center
Compounds with a hit are over-represented: about 2.3% of the library has one in this group of screens.
TRPC4 agonist: opens the mouse TRPC4 cation channel. HEK293 TRPC4beta/mu-opioid, Fluo4 calcium fluorescence; stronger effect = higher value. B-score at 10 µM. actives 0.49% (n = 310,000);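 active means B-score above 5 SD of library B-scores, and initial fluorescence ratio not above library mean plus 5 SD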;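 further: positive B-score marks a calcium rise read as TRPC4 activation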
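Material: TRPC4beta and mu-opioid receptor HEK293 stable cells | Incubation: 45 min room-temperature Fluo4 loading, 110 s read | Detection: Kinetic Fluo4 calcium fluorescence | Measure: Integrated baseline-normalised fluorescence ratio, converted to per-well B score | Benchmarks: Low control buffer alone, high control maximal DAMGO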
TRPC6 act: activates the mouse TRPC6 cation channel; Q61143; HEK293-TRPC6 membrane potential dye fluorescence; stronger effect = higher value; B-score at 10 µM; actives 0.13% (n = 310,000); AID 2550;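 active means B-score of the integrated fluorescence ratio above library mean plus 3 SD, and starting fluorescence ratio within library mean plus 5 SD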;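 further: higher score means more depolarization so channel activation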
TRPC6 inh: inhibitors of mouse TRPC6 channel. HEK293-TRPC6, membrane potential dye, ACh-evoked depolarization; stronger effect = lower value. B-score at 10 µM. actives 1.1% (n = 310,000);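 active means B-score under library mean minus 3 SD, initial fluorescence not abnormally high, positive integrated signal ratio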;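 further: B-score derived from integrated fluorescence ratio over the kinetic read; more negative B-score means stronger inhibition of depolarization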
TRPC4 potent: allosteric potentiators of mouse TRPC4 channel; B-score at 10 µM; HEK293 TRPC4beta/mu-opioid, DAMGO EC20, Fluo-4 Ca2+ flux; stronger effect = higher value; AID 2227; Q9QUQ5; actives 0.42% (n = 310,000);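 active means B-score of calcium response area above 5 SD of library B-scores, with initial fluorescence ratio within 5 SD of library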;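 further: B-score of integrated fluorescence ratio over time as area under calcium response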
TRPC4 block: TRPC4 (mouse) channel inhibition. Q9QUQ5. HEK293 TRPC4beta/mu-opioid, DAMGO-evoked Fluo4 calcium flux; stronger effect = lower value. B-score at 10 µM. actives 0.39% (n = 300,000). AID 2247;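 active means B-score over 3 SD under the library average, no early fluorescence shift, positive overall ratio signal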
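Assay system – HEK293 line stably carrying TRPC4beta and mu-opioid receptor · Doses – single dose · Detection – Fluo4 calcium-dye fluorescence, kinetic read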
* = called active by the depositor; i = inactive.

SMILES | TRPC4 agonist | TRPC6 act | TRPC6 inh | TRPC4 potent | TRPC4 block
CCN1CCN(c2nc(N)c([N+](=O)[O-])c(Nc3ccc(C)cc3)n2)CC1 | i | i | i | 17* | i
COc1ccccc1-c1cc(C(=O)N2CCN(c3ccccc3OC)CC2)no1 | i | i | i | i | -6*
CCOC(=O)C1CCN(Cc2nc3ccc([N+](=O)[O-])cc3c(=O)n2-c2ccc(OC)cc2OC)CC1 | 59* | i | i | i | i
CN(C)CCn1c(N)nc2ccccc21 | i | i | i | 13* | i
CC(C)(C)c1ccc(NC(=O)N2CCN(c3ccc([N+](=O)[O-])cn3)CC2)cc1 | i | i | i | i | i
CC1(C)C(=O)Nc2ccccc2N1C(=O)COC(=O)C1CCCCC1 | i | i | i | 10* | i
Cc1ccc(NC(=O)Nc2ccc([N+](=O)[O-])cc2)nc1 | i | i | i | i | i
CC(C)c1cc(-c2cc(C(=O)Nc3ccccc3)on2)nc(NCC2CC2)n1 | i | i | i | i | i
COC(=O)[C@@H]1C(c2c(OC)cc(OC)cc2OC)=NO[C@H]1C(=O)OC | i | i | i | i | i
CN(C)C(CNC(=O)Cc1cccc(C(F)(F)F)c1)c1ccco1 (stereo not drawn) | 90* | i | i | i | i
CCOC(=O)c1ccc(NC(=S)N2CCCC(C(=O)N3CCCC3)C2)cc1 (stereo not drawn) | i | i | i | i | i
Cc1onc(-c2ccccc2Cl)c1C(=O)Nc1ccc(S(=O)(=O)N2CCCC2)cc1 | i | i | i | 10* | i
COc1cccc(C(CNC(=O)C(c2ccccc2)c2ccccc2)N(C)C)c1 (stereo not drawn) | i | i | i | i | -6*
COc1ccc(N/C(C)=C2/C(=O)C(=O)N(CCO)C2c2ccc(Br)cc2)cc1 (stereo not drawn) | 123* | i | i | 43* | i
CCCn1ncc(CN2CCC(Cc3cccc(F)c3)(C(=O)OCC)CC2)c1C | i | i | i | i | i
Clc1ccc2nc(CN3CCCCC3)cn2c1 | i | i | i | i | i
CCCCn1c(CN2CCN(c3cccc(Cl)c3)CC2)nc2c1c(=O)n(C)c(=O)n2C | i | i | i | i | i
CCC(=O)c1ccc(N2CCN(C(=O)c3ccccc3F)CC2)c(F)c1 | i | i | i | i | i
CC(=C1C(=O)c2ccccc2C1=O)N1CCN(C/C=C/c2ccccc2)CC1 | 49* | i | i | i | i
CCOC(=O)C1Cc2ccccc2CN1 (stereo not drawn) | i | i | i | i | i
Nc1ccc(C(=O)N/N=C2\CCCc3c2[nH]c2ccccc32)cc1 | i | i | i | i | i
CCCCN(CC)CCNC(=O)c1cc2cc3ccc(Cl)cc3nc2o1 | 103* | i | i | 13* | i
Cc1cc(N2CCOCC2)nc2ccccc12 | i | i | i | i | i
N=C(N)SCc1ccccn1 | i | i | i | 38* | i
CCC(C(=O)NC1CCCCC1)n1c(SCc2cccc(C)c2)nc2ccncc21 (stereo not drawn) | i | i | i | i | i
SMILES | TRPC4 agonist | TRPC6 act | TRPC6 inh | TRPC4 potent | TRPC4 block
CCOC(=O)CN(C)Cc1cn(C)nc1-c1ccc(Oc2ccccc2)cc1 | i | i | i | i | i
O=C(c1ccncc1)N1c2ccccc2Sc2ccccc21 | i | i | i | 26* | i
CC(OC(=O)CSc1ccc([N+](=O)[O-])cc1)C(=O)NCc1ccccc1 (stereo not drawn) | i | i | i | i | i
COCC(=O)N1CCC(Oc2ccc(C(=O)N3CCCCC3COC)cc2)CC1 (stereo not drawn) | i | i | i | i | i
c1ccc2c3c([nH]c2c1)C1(CCCCC1)NCC3 | i | i | i | i | i
C/C(=N\N(c1ccccc1)c1ccccc1)c1ccc(N)cc1 | i | i | i | 24* | i
COc1ccc(NC2CCCN(C(=O)CCC(=O)c3ccc(F)cc3)C2)cc1 (stereo not drawn) | i | i | i | i | i
CCC(C(=O)O)N1C(=O)c2ccccc2C1=O (stereo not drawn) | i | i | i | i | i
COc1ccc(-c2cc(C(F)(F)F)c3c(N)c(C(=O)NCCSC)sc3n2)cc1 | i | i | i | i | i
COc1ccc(C(O)(C(C)C)C(CN2CCOCC2)c2ccc(Cl)cc2)cc1 (stereo not drawn) | i | i | i | 12* | i
CC1CC(C)CN(C(=O)C(C)N(C)CC(=O)Nc2ccc(Cl)cc2)C1 (stereo not drawn) | i | i | i | i | i
CN(C)C(CNC(=O)c1ccc(C2SCCS2)cc1)c1ccccc1 (stereo not drawn) | i | i | i | i | -5*
CCCN(CCC)CCCNC(=O)c1cn(-c2ccc(OC)cc2)c(=O)c2ccccc12 | i | i | i | i | i
COc1ccc(-c2nc(CSCC(=O)NC3CCN(Cc4ccccc4)CC3)c(C)o2)cc1OC | 116* | i | i | i | i
Cc1nn(CC(=O)N2CCC(C)CC2)c(=O)c2nn(-c3ccccc3)c(C)c12 | i | i | i | i | i
CCC(=O)c1cc2c(C)cc(=O)oc2c(C)c1OC(=O)C(C)C | i | i | i | i | -6*
C[C@H](NC(CCc1ccccc1)C(=O)O)C(=O)N1CCC[C@H]1C(=O)O (stereo partly drawn) | 55* | i | i | i | i
COc1ccc(C[C@H]2CN3C(=NC[C@@H]3Cc3ccccc3)N2CCNC(=O)CCC2CCCCC2)cc1 | 60* | i | i | i | i
CCOc1ccccc1N1CC(C(=O)N2CCOCC2)CC1=O (stereo not drawn) | i | i | i | i | i
CCOC(=O)C1(Cc2ccccc2)CCN(Cc2cccn2-c2cccnc2)CC1 | 45* | i | i | i | i
CCCn1c(NC(=O)c2cccc(S(=O)(=O)N3CCCC3)c2)nc2ccccc21 | i | i | i | 43* | -6*
N/C(Cc1cccc2ccccc12)=N\OC(=O)Cc1cccs1 | i | i | i | i | i
Cc1ccc(S(=O)(=O)N2CCC(N3CCN(C)CC3)CC2)cc1Cl | i | i | i | 35* | i
Cc1ccc(C(=O)NCC(=O)OCc2csc(-c3ccccc3)n2)cc1 | i | i | i | i | i
CC(Nc1nc(N2CCNCC2)nc2ccccc12)c1ccccc1 (stereo not drawn) | 103* | i | i | i | i
CCN1C(=O)CSC1=NC12CC3CC(CC(C3)C1)C2 | i | i | i | i | -5*
